In ChEMBL document CHEMBL3112518, “Design, synthesis and anticancer activity evaluation of novel C14 heterocycle substituted epi-triptolide” (Eur J Med Chem, 2014):

Key:
[1] = tested on: PC-3; experiment: Cytotoxicity against human PC3 cells after 72 hrs by sulforhodamine B assay; type: functional, cell-based; details: PC-3, 72 h
Summary of the method: (§1)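 Cells in 96-well plates were exposed in triplicate to a concentration gradient of each agent at 37 °C for 72 h, and growth was then measured by sulforhodamine B staining. IC50 is the concentration giving 50% growth inhibition relative to untreated control cells, calculated by the logit method.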

[2] = tested on: SK-OV-3; experiment: Cytotoxicity against human SKOV3 cells after 72 hrs by sulforhodamine B assay; type: functional, cell-based; details: SK-OV-3, 72 h; summary of the method: as §1

Work on `CC(C)[C@]12O[C@H]1[C@@H]1O[C@]13[C@]1(O[C@H]1C[C@H]1C4=C(CC[C@@]13C)C(=O)OC4)[C@]21CN(c2ccc3c(cnn3CCN3CCOCC3)c2)CO1` yielded an IC50 [1] of 253 nM and an IC50 [2] of 152 nM.
`CC(C)[C@]12O[C@H]1[C@@H]1O[C@]13[C@]1(O[C@H]1C[C@H]1C4=C(CC[C@@]13C)C(=O)OC4)[C@]2(O)Cn1cc(C2CC2)nn1` was tested, and the IC50 [1] was > 10000 nM and the IC50 [2] was > 10000 nM.
With `COC(=O)c1cn(C[C@@]2(O)[C@]34O[C@H]3C[C@H]3C5=C(CC[C@]3(C)[C@@]43O[C@H]3[C@@H]3O[C@@]32C(C)C)C(=O)OC5)nn1` the IC50 [1] was > 10000 nM and the IC50 [2] was > 10000 nM.
In the case of `CC(C)[C@]12O[C@H]1[C@@H]1O[C@]13[C@]1(O[C@H]1C[C@H]1C4=C(CC[C@@]13C)C(=O)OC4)[C@]2(O)Cn1cc(-c2ccccc2)nn1`, the IC50 [1] is reported as > 10000 nM and the IC50 [2] is reported as > 10000 nM.
For `CC(C)[C@]12O[C@H]1[C@@H]1O[C@]13[C@]1(O[C@H]1C[C@H]1C4=C(CC[C@@]13C)C(=O)OC4)[C@]2(O)CNc1cccnc1`, the IC50 [1] was 2810 nM and the IC50 [2] was 745 nM.
Work on `CC(C)[C@]12O[C@H]1[C@@H]1O[C@]13[C@]1(O[C@H]1C[C@H]1C4=C(CC[C@@]13C)C(=O)OC4)[C@]2(O)CNc1cccc2[nH]ccc12` yielded an IC50 [1] of 97.8 nM and an IC50 [2] of 53.8 nM.
Work on `CC(C)[C@]12O[C@H]1[C@@H]1O[C@]13[C@]1(O[C@H]1C[C@H]1C4=C(CC[C@@]13C)C(=O)OC4)[C@]2(O)CNc1ccc2[nH]ncc2c1` yielded an IC50 [1] of 25.3 nM and an IC50 [2] of 17.4 nM.
Molecule `CC(C)[C@]12O[C@H]1[C@@H]1O[C@]13[C@]1(O[C@H]1C[C@H]1C4=C(CC[C@@]13C)C(=O)OC4)[C@]2(O)CNc1ccc2cn[nH]c2c1` has an IC50 [1] of 188 nM and an IC50 [2] of 49 nM.
With `CC(C)[C@]12O[C@H]1[C@@H]1O[C@]13[C@]1(O[C@H]1C[C@H]1C4=C(CC[C@@]13C)C(=O)OC4)[C@]2(O)CNc1ccc2c(cnn2C)c1` the IC50 [1] was 132 nM and the IC50 [2] was 15 nM.
`CC(C)[C@]12O[C@H]1[C@@H]1O[C@]13[C@]1(O[C@H]1C[C@H]1C4=C(CC[C@@]13C)C(=O)OC4)[C@]2(O)CNc1ccc2nn(C)cc2c1` gave an IC50 [1] of 97 nM and an IC50 [2] of 22.3 nM.
`COC(=O)n1ncc2cc(NC[C@@]3(O)[C@]45O[C@H]4C[C@H]4C6=C(CC[C@]4(C)[C@@]54O[C@H]4[C@@H]4O[C@@]43C(C)C)C(=O)OC6)ccc21` gave an IC50 [1] of 188 nM and an IC50 [2] of 102 nM.
`COC(=O)c1n[nH]c2ccc(NC[C@@]3(O)[C@]45O[C@H]4C[C@H]4C6=C(CC[C@]4(C)[C@@]54O[C@H]4[C@@H]4O[C@@]43C(C)C)C(=O)OC6)cc12` showed an IC50 [1] of 264 nM and an IC50 [2] of 35.8 nM.
Molecule `CC(C)[C@]12O[C@H]1[C@@H]1O[C@]13[C@]1(O[C@H]1C[C@H]1C4=C(CC[C@@]13C)C(=O)OC4)[C@]2(O)CNc1ccc2c(cnn2CCN2CCOCC2)c1` has an IC50 [1] of 36.6 nM and an IC50 [2] of 36.4 nM.
`CC(C)[C@]12O[C@H]1[C@@H]1O[C@]13[C@]1(O[C@H]1C[C@H]1C4=C(CC[C@@]13C)C(=O)OC4)[C@]2(O)CNc1ccc2nn(CCN3CCOCC3)cc2c1` gave an IC50 [1] of 40.8 nM and an IC50 [2] of 77 nM.
`CC(C)[C@]12O[C@H]1[C@@H]1O[C@]13[C@]1(O[C@H]1C[C@H]1C4=C(CC[C@@]13C)C(=O)OC4)[C@]2(O)CNc1ccc2nn(CCN3CCCCC3)cc2c1` was tested, and the IC50 [1] was 66.1 nM and the IC50 [2] was 99 nM.
`CC(C)[C@]12O[C@H]1[C@@H]1O[C@]13[C@]1(O[C@H]1C[C@H]1C4=C(CC[C@@]13C)C(=O)OC4)[C@]2(O)CNc1ccc2c(c1)CC(=O)N2` was tested, and the IC50 [1] was 54.1 nM and the IC50 [2] was 38.4 nM.
`CC(C)[C@]12O[C@H]1[C@@H]1O[C@]13[C@]1(O[C@H]1C[C@H]1C4=C(CC[C@@]13C)C(=O)OC4)[C@]2(O)CNc1ccc2c(c1)C(C)(C)C(=O)N2C` showed an IC50 [1] of 84.9 nM and an IC50 [2] of 11.7 nM.
`CC(C)[C@]12O[C@H]1[C@@H]1O[C@]13[C@]1(O[C@H]1C[C@H]1C4=C(CC[C@@]13C)C(=O)OC4)[C@]2(O)CNc1ccc2ncccc2c1` showed an IC50 [1] of 452 nM and an IC50 [2] of 85 nM.
`CC(C)[C@]12O[C@H]1[C@@H]1O[C@]13[C@]1(O[C@H]1C[C@H]1C4=C(CC[C@@]13C)C(=O)OC4)[C@]2(O)CNc1ccc2nccnc2c1` showed an IC50 [1] of 157 nM and an IC50 [2] of 369 nM.
Molecule `CC(C)[C@]12O[C@H]1[C@@H]1O[C@]13[C@]1(O[C@H]1C[C@H]1C4=C(CC[C@@]13C)C(=O)OC4)[C@]2(O)CNc1ccc2ncncc2c1` has an IC50 [1] of 781 nM and an IC50 [2] of 274 nM.
For `CC(C)[C@]12O[C@H]1[C@@H]1O[C@]13[C@]1(O[C@H]1C[C@H]1C4=C(CC[C@@]13C)C(=O)OC4)[C@]2(O)CNc1ccc2oc(=O)ccc2c1`, the IC50 [1] was 353 nM and the IC50 [2] was 87.2 nM.
Molecule `CC(C)[C@]12O[C@H]1[C@@H]1O[C@]13[C@]1(O[C@H]1C[C@H]1C4=C(CC[C@@]13C)C(=O)OC4)[C@]2(O)CNc1ccc2occc(=O)c2c1` has an IC50 [1] of 341 nM and an IC50 [2] of 368 nM.
Molecule `CC(C)[C@]12O[C@H]1[C@@H]1O[C@]13[C@]1(O[C@H]1C[C@H]1C4=C(CC[C@@]13C)C(=O)OC4)[C@]2(O)CNc1ccc2c(c1)C(=O)CCO2` has an IC50 [1] of 172 nM and an IC50 [2] of 32.1 nM.
For `CC(C)[C@]12O[C@H]1[C@@H]1O[C@]13[C@]1(O[C@H]1C[C@H]1C4=C(CC[C@@]13C)C(=O)OC4)[C@]2(O)CNc1ccc2c(c1)CC(=O)O2`, the IC50 [1] was 67.9 nM and the IC50 [2] was 12.5 nM.
Work on `CC(C)[C@]12O[C@H]1[C@@H]1O[C@]13[C@]1(O[C@H]1C[C@H]1C4=C(CC[C@@]13C)C(=O)OC4)[C@]21CN(c2ccc3c(cnn3C)c2)CO1` yielded an IC50 [1] of 365 nM and an IC50 [2] of 79.7 nM.
Molecule `CC(C)[C@]12O[C@H]1[C@@H]1O[C@]13[C@]1(O[C@H]1C[C@H]1C4=C(CC[C@@]13C)C(=O)OC4)[C@H]2O` [EPITRIPTOIIDE] has an IC50 [1] of 1320 nM.
